High-throughput results: PubChem BioAssay, SRMLSC
The full list was thinned out, with hits kept by preference.
HCT116 bCat-KO: beta-catenin-lacking colon tumor cell growth suppression | HCT116 beta-catenin knockout viability, CellTiter-Glo, 60 h; stronger effect = lower value | AID 818 | viability, % at 10 µM | 140,000 tested, 1.5% active;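 active = viability at or under a set limit, the compound median less 4 SD, cut at about 6% in these data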
H69AR growth 86K: growth inhibitors of human H69AR lung tumor cells. viability, % at 10 µM. H69AR lung tumor viability, ATP luminescence, 72 h; stronger effect = lower value. 85,000 tested, 6% active. AID 598;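 active = viability at or below 40%; inactive = viability above 40%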;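 also: multidrug resistant small cell line overexpressing MRP-1 efflux transporter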
Lung fibro prol: blocks proliferation of human lung fibroblasts | 85,000 tested, 1.1% active | LL 47 human lung fibroblast viability, ATP luminescence; stronger effect = lower value | viability, % at 10 µM;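 active = viability at or below 50% in the single dose screen; inactive = viability above 50%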;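 also: compound exposure lasted 72 h before the ATP readout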
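Test system: LL 47 human lung fibroblasts / Quantity: 1,150 cells in each well / Medium: IMEM growth medium with 15% fetal bovine serum / Incubation: 72 h compound exposure at 37 °C after overnight plating / Detection: CellTiter-Glo luminescence measuring cellular ATP / Read-out: % viability versus median cells-only luminescence / Benchmarks: cell-only wells, no compound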
PTEN del growth: PTEN-deleted cell growth suppression | HCT116 PTEN-null viability, CellTiter-Glo, 60 h; stronger effect = lower value | viability, % at 10 µM | 140,000 tested, 1.2% active | AID 827;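 active = viability at or below a set limit, 4 SD under the median of all tested compounds, cut at about 3.7% in these data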;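 also: PTEN knockout HCT116 line with beta catenin targeted HCT116 as companion control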
HUVEC inhibit: human endothelial cell proliferation inhibition; 86,000 tested, 1.1% active; HUVEC proliferation, CellTiter-Glo luminescence, 72 h; stronger effect = lower value; viability, % at 10 µM (by protocol);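 active = viability at or below 30%; inactive = viability above 30%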
Numbers stand for hits; 0 = inactive; - = no result shown.

SMILES	HCT116 bCat-KO	H69AR growth 86K	Lung fibro prol	PTEN del growth	HUVEC inhibit
CC1(C)CC(NC(=O)C(Cl)(Cl)Cl)CC(C)(C)N1	0	-	-	0	-
O=c1[nH]c(=O)n([C@H]2C[C@H](O)[C@@H](CO)O2)cc1F	0	15	0	0	0
NC1=NC2(CCCCC2)N=C(Nc2ccc(F)cc2F)N1	0	-	-	0	-
COc1cccc(C2C3=C(CC(C)(C)CC3=O)Nc3cc4c(cc32)OCO4)c1 (stereo unspecified)	0	32	0	0	0
N#Cc1cn(Cc2cccc(Cl)c2)c2ccccc12	0	0	0	0	0
Cc1ccc(S(=O)(=O)NNC(=O)C2CCN(S(=O)(=O)c3ccc(C)cc3)CC2)cc1	0	-	-	0	-
COc1ccc(/C=C/C(=O)c2ccc(O)cc2)cc1CN1CCOCC1	0	-	-	0	-
CCOc1ccccc1/C=C(/NC(=O)c1ccccc1)C(=O)NC(C)c1ccccc1 (stereo unspecified)	0	-	-	0	-
CN=C1c2cc3cc(OC)ccc3n2CCN1Cc1ccccc1	0	19.2	45.9	0	0
Cc1ccc(C(=O)Oc2oc(-c3ccco3)nc2C=Nc2ccccc2)cc1	0	38.6	0	0	0
CCCCN(CC)c1nc(N)c(C#N)c(CC#N)c1C#N	0	0	0	0	0
Cc1ccc(OCCn2c(NC(=O)c3ccco3)nc3ccccc32)cc1	0	26	0	0	0
Cc1cccc(S(=O)(=O)NC(Cc2c[nH]c3ccccc23)C(=O)O)c1 (stereo unspecified)	0	-	-	0	-
C=CCNc1nc(N(c2ccccc2)c2ccccc2)nc(-n2ccnc2)n1	0	0	0	0	0
COc1ccc2[nH]c(C)c(C(=O)CN3CCN(C(=O)c4ccco4)CC3)c2c1	0	-	-	0	-
COc1ccc(-c2nnc(NC(=O)c3ccc(S(=O)(=O)N4CCCc5ccccc54)cc3)o2)cc1	0	17	0	0	3.0
C/C(=N\NC(=O)c1nonc1N)c1cccs1	0	-	-	0	-
COc1ccc(-c2nn(-c3ccccc3)cc2C(=O)n2nnc3ccccc32)cc1	0	23	0	0	0
Cc1cccc(C)c1NC(=O)C(c1ccc([N+](=O)[O-])cc1)N(C)C(=O)c1ccccn1 (stereo unspecified)	0	-	-	0	-
Cn1c[n+](C)cc1-c1ccc(/C(N)=N/O)cc1	0	-	-	0	-
CCOC(=O)c1[nH]c(C)c(C(=O)c2ccc(C)cc2)c1C	0	29	46	-	0
COc1ccc(NCc2nnc(SCC(=O)Nc3nc(-c4ccccc4)cs3)n2-c2ccccc2)cc1	1.3	-	-	1.8	-
CN(C)c1ccc(/C=C/c2ccc3ccccc3[n+]2C)cc1	2.1	-	-	2.0	-
CCOC(=O)c1oc2ccc(CNC3CCCCC3)c(Cl)c2c1C	0	18	0	0	29
COc1ccc(C2=NOC(C(=O)NCc3ccc(F)cc3)C2)cc1OC (stereo unspecified)	0	28	46	0	0
SMILES	HCT116 bCat-KO	H69AR growth 86K	Lung fibro prol	PTEN del growth	HUVEC inhibit
Cc1ccc(CNC(=O)Cn2cc(C(F)(F)F)ccc2=O)cc1	0	-	-	0	-
Cc1oc2c(C)c3oc(=O)c4c(c3cc2c1C)CCC4	0	0	0	0	0
Cc1ccc(S(=O)(=O)N2CCN(C(=O)Cc3ccc4c(c3)OCCO4)CC2)cc1C	0	-	-	0	-
Cc1cc(C)n(CC(O)Cn2c3ccc(Br)cc3c3cc(Br)ccc32)c(=O)n1 (stereo unspecified)	0	0	0	0	21
CCN(CC)S(=O)(=O)c1ccc(-c2nnc(SCC(=O)Nc3ccc4c(c3)OCO4)o2)cc1	0	32	0	0	0
COc1cc(C2=NOC(C(=O)NCc3ccc(F)cc3)C2)cc(OC)c1OC (stereo unspecified)	0	-	-	0	-
CCOC(=O)C1=C(C)Nc2nc3ccccc3n2C1c1ccccc1 (stereo unspecified)	0	11	0	0	0
COc1cccc(N(C(=O)c2ccco2)c2nc(-c3sc(NC(=O)c4ccco4)nc3C)cs2)c1	3.8	-	-	0	-
COc1ccc2ccccc2c1/C=N\n1c(C)cc(C)c(C(N)=O)c1=O	0	-	-	0	-
COc1ccccc1N1CCN(CCCNC(=O)Nc2ccccc2C)CC1	0	0	0	0	0
CCOC(=O)c1[nH]c2c(c1-c1ccccc1)C(=O)CC(c1ccccc1)C2 (stereo unspecified)	0	-	-	0	-
CCOc1cc(C2Nc3cccc4cccc(c34)N2)ccc1O	0	36.1	0	0	0
CCn1cc(C(=O)NCc2ccc3c(c2)OCO3)c(=O)c2cc(F)c(N3CCN(C)CC3)cc21	2.5	21	0	2.3	0
